Source: PMC7376976 (Bioorganic & medicinal chemistry letters, 2020)

Assays:
[1] = target: T1, ΔFosB/JunD heterodimer (Homo sapiens, UniProt P17535+P53539); format: binding
T1 sequence (P53539 1-237 isoform P53539-11): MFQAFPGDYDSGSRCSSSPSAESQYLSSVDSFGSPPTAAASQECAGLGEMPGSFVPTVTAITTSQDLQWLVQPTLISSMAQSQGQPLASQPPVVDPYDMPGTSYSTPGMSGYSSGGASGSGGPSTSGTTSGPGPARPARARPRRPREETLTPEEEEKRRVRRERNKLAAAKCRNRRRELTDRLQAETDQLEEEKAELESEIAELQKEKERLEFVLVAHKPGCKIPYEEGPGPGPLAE
T1 sequence (P17535 1-347): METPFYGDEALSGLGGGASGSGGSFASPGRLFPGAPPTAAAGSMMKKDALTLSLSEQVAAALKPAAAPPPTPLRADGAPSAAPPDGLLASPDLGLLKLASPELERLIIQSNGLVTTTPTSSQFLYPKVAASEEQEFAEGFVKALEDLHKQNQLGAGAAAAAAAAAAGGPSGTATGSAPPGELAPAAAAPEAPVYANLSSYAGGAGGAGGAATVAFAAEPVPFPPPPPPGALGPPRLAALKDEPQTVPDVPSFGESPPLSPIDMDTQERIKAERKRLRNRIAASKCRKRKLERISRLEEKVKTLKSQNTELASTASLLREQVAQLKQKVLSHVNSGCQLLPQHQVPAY
Procedure, shortened: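 Annealed 19-mer cdk5 AP-1 duplex, TAMRA-labelled at both 5′ ends, used at 25 nM in 20 mM HEPES pH 7.5, 150 mM NaCl. Added to test compound (10 concentrations, 0–200 μM, quadruplicate) for 5 min, then ΔFosB/JunD at 280 nM (as monomers) for 15 min. FP read at excitation 530/540 nm, emission 590 nm. Oligo-only wells set 100% inhibition. Four-parameter IC50; mean ± SD of two days.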

[2] = target: T2, ΔFosB homodimer (Homo sapiens, UniProt P53539); format: binding
T2 sequence (P53539 1-237 isoform P53539-11): T1 sequence (P53539 1-237 isoform P53539-11)
Procedure, shortened: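 Test compound serially diluted (10 concentrations, 0–200 μM, quadruplicate). Annealed 19-mer cdk5 AP-1 duplex, TAMRA-labelled at both 5′ ends, added at 25 nM in 20 mM HEPES pH 7.5, 50 mM NaCl for 5 min. ΔFosB then added at 320 nM (as monomers) for 15 min. FP read at excitation 530 or 540 nm, emission 590 nm. Four-parameter IC50; mean ± SD of two independent days.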

Structure (SMILES)	activity in FP-assay against ΔFosB/JunD heterodimers (in words) [1]	activity in FP-assay against ΔFosB homodimers (in words) [2]
COc1cccc2c1NC(C(=O)O)C1CCCC21 (stereo not shown) [Compound 14]	lacked significant activity	lacked significant activity
Cc1cccc2c3c(c(C(=O)O)nc12)CCC3 [Compound 21]	little activity even at 100 μM or higher	little activity even at 100 μM or higher
COc1cc(OC)c2c(C(=O)O)nc3c(OC)cccc3c2c1 [Compound 25]	lacked activity	lacked activity
CCOC(=O)c1nc2c(C)cccc2c2c1CCC2 [Compound 20]	little activity even at 100 μM or higher	little activity even at 100 μM or higher
COc1cccc2c1N(C(C)=O)C(C(=O)O)C1CC=CC21 (stereo not shown) [Compound 13]	lacked significant activity	lacked significant activity
